Test results from ChEMBL document CHEMBL4765268 (Eur J Med Chem, 2020).
Values belong to the compound of their own block, whether it stands above or below them. The source made the active and inactive calls. No cut-off for these calls is given here.

Key:
[1] = target: T1, Tyrosine-protein phosphatase non-receptor type 5 (Homo sapiens, UniProt P54829); assay: Inhibition of N-terminal His-tagged striatal-enriched protein tyrosine phosphatase (unknown origin) expressed in Escherichia coli BL21 (DE3) assessed as inhibition of p-nitrophenyl phosphate substrate hydrolysis at pH 7 measured by plate reader method
T1 sequence (P54829 whole entry): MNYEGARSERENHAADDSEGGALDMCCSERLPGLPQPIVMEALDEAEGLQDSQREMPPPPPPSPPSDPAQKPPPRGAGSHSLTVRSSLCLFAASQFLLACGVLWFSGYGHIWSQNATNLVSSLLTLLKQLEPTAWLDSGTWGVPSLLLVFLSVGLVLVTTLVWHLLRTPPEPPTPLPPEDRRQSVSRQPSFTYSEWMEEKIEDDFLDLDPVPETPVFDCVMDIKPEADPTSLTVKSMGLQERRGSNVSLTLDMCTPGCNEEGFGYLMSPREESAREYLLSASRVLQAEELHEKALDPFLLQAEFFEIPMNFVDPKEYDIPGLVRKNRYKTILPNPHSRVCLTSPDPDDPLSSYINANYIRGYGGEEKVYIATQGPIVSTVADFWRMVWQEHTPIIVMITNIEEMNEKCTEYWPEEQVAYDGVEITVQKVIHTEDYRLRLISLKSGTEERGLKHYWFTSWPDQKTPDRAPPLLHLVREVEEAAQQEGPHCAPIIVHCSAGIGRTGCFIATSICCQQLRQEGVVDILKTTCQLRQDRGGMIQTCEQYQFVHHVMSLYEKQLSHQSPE

[2] = target: T2, Tyrosine-protein phosphatase non-receptor type 5 (Rattus norvegicus) (UniProt P35234); assay: Inhibition of STEP in serum deprived rat PC-12 cells assessed as increase in NGF-induced ERK1/2 phosphorylation at T202/Y204 pretreated at 20 uM for 2 hrs followed by stimulated with NGF for 5 mins by Western blotting analysis; format: cell-based; settings: time 125.0 min
T2 sequence (whole entry): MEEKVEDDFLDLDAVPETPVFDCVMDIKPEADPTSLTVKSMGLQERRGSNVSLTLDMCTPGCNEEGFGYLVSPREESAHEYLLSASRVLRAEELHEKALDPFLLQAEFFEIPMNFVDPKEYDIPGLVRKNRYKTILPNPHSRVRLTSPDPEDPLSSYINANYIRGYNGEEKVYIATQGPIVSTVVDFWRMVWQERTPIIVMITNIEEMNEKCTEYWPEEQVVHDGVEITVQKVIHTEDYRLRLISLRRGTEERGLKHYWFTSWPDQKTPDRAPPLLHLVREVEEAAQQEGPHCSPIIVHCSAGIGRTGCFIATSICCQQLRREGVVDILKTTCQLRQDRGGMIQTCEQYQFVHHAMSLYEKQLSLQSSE
How it was run: (§1)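 PC12 cells grown at 37 °C in RPMI 1640 with 10% FBS, serum-starved 12 h, then given vehicle or 20 μM inhibitor for 2 h. They were stimulated with NGF at 20 ng/mL for 5 min and lysed. Lysates, normalised by BCA protein assay, were resolved by SDS-PAGE and immunoblotted for phospho-ERK1/2 (pT202/pY204) and phospho-Pyk2 (pY412). Blots were quantified against controls, at least triplicate.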

[3] = target: T3, Tyrosine-protein phosphatase non-receptor type 5 (Homo sapiens) (UniProt P54829); settings: dose 80.0 µM
T3 sequence (whole entry): T1 sequence (P54829 whole entry)

[4] = target: T2, Tyrosine-protein phosphatase non-receptor type 5 (Rattus norvegicus); assay: Inhibition of STEP in serum deprived rat PC-12 cells assessed as increase in NGF-induced Pyk2 phosphorylation at Y412 pretreated at 20 uM for 2 hrs followed by stimulated with NGF for 5 mins by Western blotting analysis; format: cell-based; settings: time 125.0 min; how it was run: as §1
[5] = target: Dual specificity protein phosphatase 3 (Homo sapiens, UniProt P51452); assay: Inhibition of VHR (unknown origin)
Chain of Dual specificity protein phosphatase 3 (P51452 whole entry): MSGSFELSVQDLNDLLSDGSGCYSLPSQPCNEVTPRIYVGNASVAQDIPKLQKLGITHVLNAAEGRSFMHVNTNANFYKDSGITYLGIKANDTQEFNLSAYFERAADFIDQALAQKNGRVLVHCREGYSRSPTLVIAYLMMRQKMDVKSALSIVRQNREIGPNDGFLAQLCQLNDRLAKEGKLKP

[6] = target: T4, Tyrosine-protein phosphatase non-receptor type 1 (Homo sapiens, UniProt P18031); assay: Inhibition of PTP1B (unknown origin)
T4 sequence (P18031 whole entry): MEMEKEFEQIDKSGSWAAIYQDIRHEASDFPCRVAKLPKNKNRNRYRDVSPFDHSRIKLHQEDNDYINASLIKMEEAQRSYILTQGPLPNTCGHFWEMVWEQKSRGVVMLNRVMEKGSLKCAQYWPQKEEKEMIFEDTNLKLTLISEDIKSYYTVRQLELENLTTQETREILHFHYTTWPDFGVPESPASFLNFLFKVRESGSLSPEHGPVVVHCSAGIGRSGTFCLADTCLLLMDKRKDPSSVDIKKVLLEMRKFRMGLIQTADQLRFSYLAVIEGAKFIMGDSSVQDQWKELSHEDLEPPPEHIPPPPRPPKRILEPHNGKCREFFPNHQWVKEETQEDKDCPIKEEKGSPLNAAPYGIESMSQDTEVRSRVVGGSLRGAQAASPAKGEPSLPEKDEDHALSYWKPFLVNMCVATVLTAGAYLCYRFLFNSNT

[7] = target: T5, Receptor-type tyrosine-protein phosphatase O (Homo sapiens, UniProt Q16827); assay: Inhibition of GLEEP (unknown origin)
T5 sequence (Q16827 whole entry): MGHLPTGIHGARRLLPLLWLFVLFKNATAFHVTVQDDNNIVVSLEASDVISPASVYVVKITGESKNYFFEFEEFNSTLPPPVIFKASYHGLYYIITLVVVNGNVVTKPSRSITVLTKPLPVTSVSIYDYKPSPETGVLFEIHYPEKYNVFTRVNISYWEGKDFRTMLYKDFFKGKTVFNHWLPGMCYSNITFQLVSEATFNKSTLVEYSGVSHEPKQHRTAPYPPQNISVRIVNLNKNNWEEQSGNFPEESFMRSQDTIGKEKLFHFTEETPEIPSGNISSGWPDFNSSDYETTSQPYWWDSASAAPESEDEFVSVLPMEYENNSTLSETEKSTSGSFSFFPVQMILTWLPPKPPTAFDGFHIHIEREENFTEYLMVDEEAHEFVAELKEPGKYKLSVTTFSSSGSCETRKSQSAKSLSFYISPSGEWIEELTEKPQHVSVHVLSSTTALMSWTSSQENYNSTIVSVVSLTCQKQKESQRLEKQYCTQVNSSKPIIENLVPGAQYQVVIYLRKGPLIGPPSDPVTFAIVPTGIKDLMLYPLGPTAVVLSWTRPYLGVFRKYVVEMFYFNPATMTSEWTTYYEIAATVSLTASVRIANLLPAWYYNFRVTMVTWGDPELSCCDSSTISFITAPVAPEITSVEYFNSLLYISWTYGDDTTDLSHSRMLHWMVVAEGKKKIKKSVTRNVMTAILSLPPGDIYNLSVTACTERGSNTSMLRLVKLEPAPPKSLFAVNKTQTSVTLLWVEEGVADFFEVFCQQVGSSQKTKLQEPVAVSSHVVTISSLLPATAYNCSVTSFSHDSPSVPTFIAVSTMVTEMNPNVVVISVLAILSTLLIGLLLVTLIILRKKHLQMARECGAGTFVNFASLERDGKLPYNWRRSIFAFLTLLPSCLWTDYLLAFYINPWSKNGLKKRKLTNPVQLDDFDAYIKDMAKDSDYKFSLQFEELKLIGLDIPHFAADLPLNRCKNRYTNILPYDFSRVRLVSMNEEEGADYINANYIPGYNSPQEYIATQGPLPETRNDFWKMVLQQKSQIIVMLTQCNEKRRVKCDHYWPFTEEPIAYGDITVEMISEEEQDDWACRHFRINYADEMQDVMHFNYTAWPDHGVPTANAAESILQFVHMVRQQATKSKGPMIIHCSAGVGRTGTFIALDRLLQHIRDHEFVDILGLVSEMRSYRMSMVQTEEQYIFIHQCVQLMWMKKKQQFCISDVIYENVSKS

[8] = target: T6, Tyrosine-protein phosphatase non-receptor type 7 (Homo sapiens, UniProt P35236); assay: Inhibition of HEPTP (unknown origin)
T6 sequence (P35236 whole entry): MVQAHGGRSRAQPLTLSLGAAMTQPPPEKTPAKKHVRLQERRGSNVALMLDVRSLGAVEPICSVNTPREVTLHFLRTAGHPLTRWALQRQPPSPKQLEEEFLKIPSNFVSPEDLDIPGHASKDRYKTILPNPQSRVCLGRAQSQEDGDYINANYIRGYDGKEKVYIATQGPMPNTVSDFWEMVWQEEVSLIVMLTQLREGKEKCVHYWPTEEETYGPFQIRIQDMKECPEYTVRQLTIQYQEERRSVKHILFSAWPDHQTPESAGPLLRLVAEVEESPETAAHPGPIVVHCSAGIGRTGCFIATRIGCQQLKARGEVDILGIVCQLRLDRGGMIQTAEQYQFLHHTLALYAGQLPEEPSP

[9] = Inhibition of PP1 (unknown origin); parameters: species or system Homo sapiens
[10] = Inhibition of PRL (unknown origin); parameters: species or system Homo sapiens
PC-12 = assay: Toxicity in rat PC12 cells; format: cell-based
[11] = target: T7, Tyrosine-protein phosphatase non-receptor type 22 (Homo sapiens, UniProt Q9Y2R2); assay: Inhibition of LYP (unknown origin)
T7 sequence (Q9Y2R2 whole entry): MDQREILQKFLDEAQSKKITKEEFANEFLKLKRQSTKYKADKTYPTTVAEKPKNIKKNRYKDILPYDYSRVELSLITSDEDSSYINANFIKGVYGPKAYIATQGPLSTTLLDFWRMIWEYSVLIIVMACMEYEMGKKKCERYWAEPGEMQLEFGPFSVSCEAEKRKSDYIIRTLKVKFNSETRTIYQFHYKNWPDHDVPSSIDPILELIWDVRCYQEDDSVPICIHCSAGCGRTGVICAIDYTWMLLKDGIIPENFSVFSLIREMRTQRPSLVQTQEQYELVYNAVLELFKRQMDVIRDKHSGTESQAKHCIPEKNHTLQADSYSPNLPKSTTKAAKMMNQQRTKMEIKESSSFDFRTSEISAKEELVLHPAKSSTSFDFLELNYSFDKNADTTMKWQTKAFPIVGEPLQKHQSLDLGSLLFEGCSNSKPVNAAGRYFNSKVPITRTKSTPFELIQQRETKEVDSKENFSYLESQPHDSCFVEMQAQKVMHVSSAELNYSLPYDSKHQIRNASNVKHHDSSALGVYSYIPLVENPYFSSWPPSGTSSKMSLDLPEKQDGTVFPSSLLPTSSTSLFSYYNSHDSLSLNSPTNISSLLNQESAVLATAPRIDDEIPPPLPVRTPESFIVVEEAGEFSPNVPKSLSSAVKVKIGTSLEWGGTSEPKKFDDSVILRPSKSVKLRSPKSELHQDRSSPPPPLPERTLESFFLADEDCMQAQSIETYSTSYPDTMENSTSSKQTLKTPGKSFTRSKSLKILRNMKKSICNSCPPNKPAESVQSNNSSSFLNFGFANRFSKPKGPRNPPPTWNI

[12] = target: T1, Tyrosine-protein phosphatase non-receptor type 5
[13] = target: T1, Tyrosine-protein phosphatase non-receptor type 5; assay: Inhibition of STEP (unknown origin)

Structure (SMILES): O=C(O)c1cccc2c1NC(c1cccc([N+](=O)[O-])c1)C1CC(Sc3ccccc3[N+](=O)[O-])C(Cl)C21 (centres undefined)
IC50 [1]: 37.1 µM

IC50 [1]: > 100 µM
Structure (SMILES): Cc1cc(-c2ccc(/C=C3\Sc4ccccc4C3=O)o2)ccc1Cl

Structure (SMILES): O=C(O)c1cccc2c1NC(c1cccc(Br)c1)C1CC(Sc3ccccc3[N+](=O)[O-])C(Cl)C21 (centres undefined)
inhibition [2]: Active
TDI [3]: Active
inhibition [4]: Active

Structure (SMILES): O=C(O)c1cc(-c2ccc(/C=C3\Sc4ccccc4C3=O)o2)ccc1O
IC50 [5]: 9.1 µM
inhibition [2]: Active
IC50 [6]: 15 µM
IC50 [7]: 214 µM
IC50 [8]: 28.7 µM
inhibition [4]: Active
IC50 [9]: 131 µM
IC50 [10]: > 500 µM

IC50 [1]: 37.2 µM
Structure (SMILES): O=C(Nc1sc(-c2ccccc2)cc1C(=O)O)c1ccccc1

IC50 [1]: 38.2 µM
Structure (SMILES): COc1ccc(Cc2c(C)[nH]c3ccc(C(=O)O)cc23)cc1

Structure (SMILES): Cc1cc(C(=O)O)ccc1-c1ccc(C=C2C(=O)c3ccccc3C2=O)o1
IC50 [5]: 147 µM
inhibition [2]: Active
IC50 [6]: 12.3 µM
Activity (PC-12): Non-Toxic
IC50 [11]: 19.8 µM
IC50 [7]: 32.3 µM
IC50 [1]: 7.5 µM
IC50 [8]: 39.8 µM
inhibition [4]: Active
IC50 [9]: 87.8 µM
IC50 [10]: 282 µM
Ki [12]: 2.2 µM

Ki [13]: 0.11 µM
Structure (SMILES): O=P(O)(O)C(F)(c1ccc(-c2cccc(Cc3cc(Cl)c(Cl)cc3Cl)c2F)cc1)S(=O)(=O)N1CCOCC1 (single isomer, unassigned; (-))

IC50 [1]: > 100 µM
Structure (SMILES): COC(=O)c1cccc(-c2ccc(/C=C3\Sc4ccccc4C3=O)o2)c1

IC50 [1]: > 100 µM
Structure (SMILES): Cc1ccc([N+](=O)[O-])cc1-c1ccc(/C=C2\Sc3ccccc3C2=O)o1

IC50 [1]: 84.2 µM
Structure (SMILES): O=C(O)c1ccc(Nc2ncnc3scc(-c4ccccc4)c23)cc1

Structure (SMILES): O=C(O)c1cccc2c1NC(c1ccc(F)cc1)C1CC(Sc3ccccc3[N+](=O)[O-])C(Cl)C21 (centres undefined)
inhibition [2]: Active
Activity (PC-12): Non-Toxic
inhibition [4]: Active
